Data: ChEMBL document CHEMBL5356984 (RSC Med Chem, 2023)

Tests used:
[1] = Thermal stability of compound in boiling toluene at 120 degreeC assessed as time taken for compound decomposition at 1 mg/ml by HPLC analysis; assay type: physicochemical; conditions: read-out: T50
HCC1806 = test: Antiproliferative activity against human HCC1806 cells assessed as inhibition of cell viability measured after 48 hrs by MTT assay; assay type: functional, cell-based; conditions: HCC1806, 48 h
How it was run: (§1)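 MTT cell viability read-out; IC50 obtained by non-linear regression of concentration–response data; values are mean ± SD of three independent experiments.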

MDA-MB-468 = test: Antiproliferative activity against human MDA-MB-468 cells assessed as inhibition of cell viability measured after 48 hrs by MTT assay; assay type: functional, cell-based; conditions: MDA-MB-468, 48 h; how it was run: as §1
MDA-MB-231 = test: Antiproliferative activity against human MDA-MB-231 cells assessed as inhibition of cell viability measured after 48 hrs by MTT assay; assay type: functional, cell-based; conditions: MDA-MB-231, 48 h; how it was run: as §1
MCF7 [2] = test: Antiproliferative activity against human MCF7 cells assessed as inhibition of cell viability at 20 uM measured after 48 hrs by MTT assay relative to control; assay type: functional
MCF7 [3] = test: Antiproliferative activity against human MCF7 cells assessed as inhibition of cell viability measured after 48 hrs by MTT assay; assay type: functional, cell-based; conditions: MCF7, 48 h; how it was run: as §1
HEK-293T = test: Cytotoxicity against HEK293T cells assessed as cell growth inhibition measured after 48 hrs by MTT assay; assay type: functional, cell-based; conditions: Homo sapiens; how it was run: as §1
SK-BR-3 = test: Antiproliferative activity against human SK-BR-3 cells assessed as inhibition of cell viability measured after 48 hrs by MTT assay; assay type: functional, cell-based; conditions: SK-BR-3, 48 h; how it was run: as §1
BT-474 = test: Antiproliferative activity against human BT-474 cells assessed as inhibition of cell viability measured after 48 hrs by MTT assay; assay type: functional, cell-based; conditions: BT-474, 48 h; how it was run: as §1

Row | SMILES | half-life at 1 mg/ml [1] | IC50 (HCC1806) | IC50 (MDA-MB-468) | IC50 (MDA-MB-231) | IC50 (MCF7 [3]) | IC50 (SK-BR-3) | IC50 (BT-474) | inhibition at 20 µM (MCF7 [2]) | IC50 (HEK-293T)
1 | CC(C)=CCC[C@]1(C)/C=C/[C@@H](OC(=O)C=C(C)C)[C@](C)(O)/C=C/C(=O)/C(CN2CCN(C)CC2)=C\C1 | < 5 min |  |  |  |  |  |  |  | 
2 | CN1CCN(/C=C/C(=O)/C=C/c2cccc3c2OCO3)CC1 |  | 13.2 µM | > 20 µM | 8.14 µM | 12.9 µM |  |  | > 50% | 
3 | COC1=C2C[C@@H](C)C[C@H](OC)[C@H](O)[C@@H](C)/C=C(\C)[C@H](OC(N)=O)[C@@H](OC)/C=C\C=C(/C)C(=O)NC(=CC1=O)C2=O [GELDANAMYCIN] |  | 0.12 µM | 0.033 µM | 0.15 µM | 0.13 µM | 0.033 µM | 0.027 µM |  | 0.53 µM
4 | CO[C@@H]1[C@@H](OC(N)=O)[C@@H](O)[C@H](Oc2ccc3c(O)c(NC(=O)c4ccc(O)c(CC=C(C)C)c4)c(=O)oc3c2C)OC1(C)C [NOVOBIOCIN] |  |  |  |  |  |  |  |  | > 100 µM

More lines, main results first:

Row | half-life at 1 mg/ml [1] | IC50 (HCC1806) | IC50 (MDA-MB-468) | IC50 (MDA-MB-231) | IC50 (MCF7 [3]) | IC50 (SK-BR-3) | IC50 (BT-474) | SMILES | inhibition at 20 µM (MCF7 [2]) | IC50 (HEK-293T)
5 |  | 14.8 µM | > 20 µM | 9.13 µM | 14.2 µM |  |  | COc1cc(/C=C/C(=O)/C=C/N2CCN(C)CC2)cc(OC)c1 | > 50% | 
6 |  | 14.7 µM | > 20 µM | 12.9 µM | 16.7 µM |  |  | COc1cc(/C=C/C(=O)/C=C/N(C)CCN(C)C)cc(OC)c1 | > 50% | 
